Data: ChEMBL document CHEMBL4325827, “Bifidenone: Structure-Activity Relationship and Advanced Preclinical Candidate” (J Med Chem, 2018)

Columns and labels:
[1] = Toxicity in Crl:NU(NCr)-Foxn1 nu mouse xenografted with human NCI-H69 cells assessed as maximum body weight loss at 60 mg/kg, ip dosed on day 1 followed by 4 days rest and subsequently dosed at 60 mg/kg, ip qd administered for 3 consecutive days followed by 2 days of rest for 2 cycles measured after 3 days post dose relative to control; type: organism-based; conditions: in vivo, 72 h
Method in brief: (§1)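 Female athymic nude mice bearing subcutaneous xenografts, started from cultured cells (NCI-H460, Calu-6, NCI-H69, LOX-IMVI) or from serially passaged tumour fragments (NCI-H522). Mice were grouped into vehicle and treatment arms at tumour volumes of about 75-200 mm3. Dosing was ip at 5-10 mL/kg in 22% ethanol, 38% PEG400, 40% 20 mM Na citrate pH 5.0. Caliper volumes were taken as (length × width2)/2. Treated and control delta weights were median tumour weight minus staging-day median.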

[2] = Toxicity in Crl:NU(NCr)-Foxn1 nu mouse xenografted with human Calu6 cells assessed as mortality at 50 mg/kg, ip qd administered for 3 consecutive days followed by 2 days of rest for 4 cycles; type: organism-based; conditions: in vivo, 48 h
Method in brief: (§2)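 Female athymic nude mice bearing subcutaneous xenografts started from cultured human tumor cells. Mice were split into vehicle and treatment groups once tumors reached about 75-200 mm3. Dosing was ip at 5-10 mL/kg in 22% ethanol, 38% PEG400, 40% 20 mM Na citrate pH 5.0. Deaths per group were recorded alongside maximum mean bodyweight loss.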

UO-31 = experiment: Antiproliferative activity against taxane-resistant human UO31 cells after 72 hrs by CellTiter 96 aqueous nonradioactive cell proliferation assay; type: functional, cell-based; conditions: UO-31, 72 h
EKVX = experiment: Antiproliferative activity against taxane-resistant human EKVX cells after 72 hrs by CellTiter 96 aqueous nonradioactive cell proliferation assay; type: functional, cell-based
LOX IMVI = experiment: Antitumor activity against human LOXIMVI cells xenografted in Crl:NU(NCr)-Foxn1 nu mouse assessed as tumor growth inhibition at 30 mg/kg, ip qd for 7 consecutive days relative to control; type: functional; conditions: read-out: TGI; method in brief: as §1
[3] = Toxicity in Crl:NU(NCr)-Foxn1 nu mouse xenografted with human NCI-H69 cells assessed as mortality at 60 mg/kg, ip dosed on day 1 followed by 4 days rest and subsequently dosed at 60 mg/kg, ip qd administered for 3 consecutive days followed by 2 days of rest for 2 cycles; type: organism-based; conditions: in vivo; method in brief: as §2
[4] = Toxicity in Crl:NU(NCr)-Foxn1 nu mouse xenografted with human LOX-IMVI cells assessed as maximum body weight loss at 30 mg/kg, ip qd administered for 7 consecutive days measured after 5 days post dose relative to control; type: organism-based; conditions: in vivo, 120 h; method in brief: as §1

SMILES: C=CC[C@H]1C[C@]2([C@H](C)Cc3cc(O)c(OC)cc3F)OCOC2=CC1=O
- Activity [1]: 6%
- Activity [2]: Non-Toxic
- IC50 (UO-31): 7 nM
- IC50 (EKVX): 7 nM
- inhibition in vivo at 30 mg/kg (LOX IMVI): 63%
- Activity [3]: Non-Toxic
- Activity [4]: 9%
